Source: ChEMBL document CHEMBL1125799, “Gossypol and derivatives: a new class of aldose reductase inhibitors” (J Med Chem, 1991)

Assays:
[1] = biological target: T1, Aldo-keto reductase family 1 member B1 (Homo sapiens, UniProt P15121); experiment: The compound was tested for inhibitory activity against Aldose reductase from human placenta
In short: (§1)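 Aldose reductase purified from human placenta, with NADP present throughout purification and storage, kept at –20 °C. Assay in 0.1 M sodium phosphate pH 7 with 10 mM D,L-glyceraldehyde substrate and 0.1 mM NADPH at 25 ± 1 °C. NADPH oxidation followed as A340 decrease. Initial rates corrected for the rate without aldehyde substrate. Ki derived from Dixon plots.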

[2] = biological target: T1, Aldo-keto reductase family 1 member B1; experiment: The compound was tested for inhibitory activity against aldose reductase from human placenta; in short: as §1

Row | Structure (SMILES) | Ki [1] [µM] | Ki [2] [µM]
1 | COc1c(-c2c(C)cc3c(C(C)C)c(O)c(O)c(CO)c3c2OC)c(C)cc2c(C(C)C)c(O)c(O)c(CO)c12 | 4.3 | –
2 | COc1c(OC)c(C=O)c2c(OC)c(-c3c(C)cc4c(C(C)C)c(OC)c(OC)c(C=O)c4c3OC)c(C)cc2c1C(C)C | 56 | –
3 | Cc1cc2c(C(C)C)c(O)c(O)c3c2c(c1-c1c(C)cc2c(C(C)C)c(O)c(O)c4c2c1OC4=O)OC3=O | – | 0.15
4 | COc1c(-c2c(C)cc3c(C(C)C)c(O)c(O)c(C#N)c3c2OC)c(C)cc2c(C(C)C)c(O)c(O)c(C#N)c12 | 2.8 | –
5 | COc1c(OC)c2c3c(c(-c4c(C)cc5c(C(C)C)c(OC)c(OC)c6c5c4OC6=O)c(C)cc3c1C(C)C)OC2=O | – | 48
6 | COc1c(-c2c(C)cc3c(C(C)C)c(O)c(O)c(C=O)c3c2OC)c(C)cc2c(C(C)C)c(O)c(O)c(C=O)c12 | – | 0.31
7 | CCC(=O)Oc1c(-c2c(C)cc3c(C(C)C)c(O)c(O)c(C#N)c3c2OC(=O)CC)c(C)cc2c(C(C)C)c(O)c(O)c(C#N)c12 | – | 6.8
8 | Cc1cc2c(C(C)C)c(O)c(O)c(C#N)c2c(OC(=O)C(C)(C)C)c1-c1c(C)cc2c(C(C)C)c(O)c(O)c(C#N)c2c1OC(=O)C(C)(C)C | 2.5 | –
9 | C/C=C/C(=O)Oc1c(-c2c(C)cc3c(C(C)C)c(O)c(O)c(C#N)c3c2OC(=O)/C=C/C)c(C)cc2c(C(C)C)c(O)c(O)c(C#N)c12 | 1.3 | –
10 | COc1c(OC)c(C=O)c2c(O)c(-c3c(C)cc4c(C(C)C)c(OC)c(OC)c(C=O)c4c3O)c(C)cc2c1C(C)C | 9.7 | –
11 | CCCCCC(=O)Oc1c(-c2c(C)cc3c(C(C)C)c(O)c(O)c(C#N)c3c2OC(=O)CCCCC)c(C)cc2c(C(C)C)c(O)c(O)c(C#N)c12 | – | 3.1
12 | Cc1cc2c(C(C)C)c(O)c(O)c(/C=N/O)c2c(O)c1-c1c(C)cc2c(C(C)C)c(O)c(O)c(/C=N/O)c2c1O | 7.8 | –
13 | Cc1cc2c(C(C)C)c(O)c(O)c3c2c(c1-c1c(C)cc2c(C(C)C)c(O)c(O)c4c2c1OC4=N)OC3=N | 9.3 | –
14 | CC(=O)Oc1c(-c2c(C)cc3c(C(C)C)c(O)c(O)c(C#N)c3c2OC(C)=O)c(C)cc2c(C(C)C)c(O)c(O)c(C#N)c12 | – | 7.3
15 | CCCCC(=O)Oc1c(-c2c(C)cc3c(C(C)C)c(O)c(O)c(C#N)c3c2OC(=O)CCCC)c(C)cc2c(C(C)C)c(O)c(O)c(C#N)c12 | – | 4.7
16 | CCCC(=O)Oc1c(-c2c(C)cc3c(C(C)C)c(O)c(O)c(C#N)c3c2OC(=O)CCC)c(C)cc2c(C(C)C)c(O)c(O)c(C#N)c12 | – | 5.3
17 | COc1c(O)c(C=O)c2c(O)c(-c3c(C)cc4c(C(C)C)c(OC)c(O)c(C=O)c4c3O)c(C)cc2c1C(C)C [6,6'-METHOXYGOSSYPOL] | 1.5 | –
18 | Cc1cc2c(C(C)C)c(O)c(O)c(C=O)c2c(O)c1-c1c(C)cc2c(C(C)C)c(O)c(O)c(C=O)c2c1O [GOSSYPOL] | 0.5 | –
